# Measured values of several laboratories.
# Each line is one published result; the experiments were not run side by side.
# Target: Eukaryotic elongation factor 2 kinase (EEF2K, Homo sapiens, UniProt O00418)
Compound,test,test system,conditions,measurement,value
CCN(CC)CCNC(=O)c1c(C)[nH]c(/C=C2\C(=O)Nc3ccc(F)cc32)c1C,"enzyme activity, inhibitor",,10 µM,inhibition,-4%
CN(c1ncccc1CNc1nc(Nc2ccc3c(c2)CC(=O)N3)ncc1C(F)(F)F)S(C)(=O)=O,"enzyme activity, inhibitor",,1 µM,inhibition,0%
Cn1c2c(c3ccc(Cl)c(Cl)c31)C(C#N)C1(CCOCC1)NC2=O (centres unmarked),"thermal stability, DSF",,10 µM,ΔTm,-0.2 °C
COc1cc(/C=C/C(=O)CC(=O)/C=C/c2ccc(O)c(OC)c2)ccc1O,"enzyme activity, inhibitor",,1 µM,activity vs control,98%
CCCOc1ccc(OC)c(F)c1C(=O)c1ccc(C(=O)N[C@@H]2CNC[C@H]2NC(=O)c2ccc3[nH]ncc3c2)cc1,"enzyme activity, inhibitor",,10 µM,remaining activity,128%
CC(C)(C)C(=O)c1sc(NC2CCCCC2)nc1N,"enzyme activity, inhibitor",,10 µM,remaining activity,111%
Cn1c2c(c3ccc(Cl)c(Cl)c31)C(C#N)C1(CCNCC1)NC2=O (racemic),"thermal stability, DSF",,10 µM,ΔTm,0 °C
COc1cc(Nc2cnc(C#N)c(O[C@H](C)CN(C)C)n2)ncc1-c1cnn(C)c1,"enzyme activity, inhibitor, radiometric",,1 µM,remaining activity,94%
CNC(=O)c1cc(Oc2ccc(NC(=O)Nc3ccc(Cl)c(C(F)(F)F)c3)cc2)ccn1,"enzyme activity, inhibitor",,10 µM,inhibition,-8%
CCN1CCN(Cc2ccc(NC(=O)c3ccc(C)c(/C=C/c4cnc5[nH]ccc5c4OC)c3)cc2C(F)(F)F)CC1,"target engagement in cells, inhibitor, chemoproteomics",A-375,0.5 µM,inhibition,-21.7%
COc1cc(Cl)c(C(=O)N[C@@H](CN[C@H]2CC[C@@H](N)CC2)Cc2ccc(C#N)cc2)cc1-c1ccc(CN[C@H](C)c2ccc(C)cc2)o1,"enzyme activity, inhibitor",,1 µM,remaining activity,80%
Cn1c2c(c3ccc(Cl)c(Cl)c31)C(C#N)C(C)(C)NC2=O (centres unmarked),"thermal stability, DSF",,10 µM,ΔTm,-0.5 °C
CC(C)(C)c1nc2c(s1)c1nc(N)ncc1c1ccc(NS(=O)(=O)c3c(F)cccc3F)c(F)c12,"enzyme activity, inhibitor, radiometric",,1 µM,remaining activity,88%
Nc1nc(Nc2ccccc2)sc1C(=O)c1c(F)cccc1F,"enzyme activity, inhibitor",,10 µM,remaining activity,95%
Cn1c(=O)n(-c2ccc(C(C)(C)C#N)cc2)c2c3cc(-c4cnc5ccccc5c4)ccc3ncc21,"enzyme activity, inhibitor",,10 µM,remaining activity,110%
Cc1ccc(Nc2nccc(N(C)c3ccc4c(C)n(C)nc4c3)n2)cc1S(N)(=O)=O,"enzyme activity, inhibitor",,10 µM,inhibition,-10%
CN1CC(Oc2cnc(C#N)cc2-c2ccn3nc(NC(=O)C4CC4)cc3c2)C1,"enzyme activity, inhibitor",,1 µM,inhibition,9%
N#CC1c2c([nH]c3c(Cl)c(Cl)ccc23)C(=O)NC12CCCCC2 (racemic),"thermal stability, DSF",,10 µM,ΔTm,-0.1 °C
CCN1CCN(Cc2ccc(NC(=O)c3ccc(C)c(Oc4ccnc5[nH]ccc45)c3)cc2C(F)(F)F)CC1,"target engagement in cells, inhibitor, chemoproteomics",A-375,5 µM,inhibition,-27.8%
FC(F)(F)Oc1cccc(-c2cnc3ccc(-c4ccncc4)nn23)c1,"enzyme activity, inhibitor, radiometric",,1 µM,activity vs control,99%
CC/C(=N\NC(=O)NCc1cccc(O)c1)c1ccc(O)c(C)c1O,"enzyme activity, inhibitor",,0.1 µM,inhibition,1.1%
Cn1c2c(c3ccccc31)C(C#N)C(C)(C)NC2=O (centres unmarked),"thermal stability, DSF",,10 µM,ΔTm,0 °C
COc1cc2ncnc(Nc3ccc(Oc4ccccc4)cc3C)c2cc1OC,"enzyme activity, inhibitor",,1 µM,inhibition,2%
